ERAP1 HTS inh – human ERAP1 aminopeptidase inhibitors, primary screen, biochemical, single point, plate reader; 340,000 tested, 0.15% active; recombinant ERAP1, Leu-AMC fluorescence, 60 min; inhibition, % at 10.7 µM; Endoplasmic reticulum aminopeptidase 1 (Homo sapiens), Q9NZ08;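 active = mean replicate inhibition of at least 30%, or all replicates individually reaching that 30% level; inactive = mean below 30% and not every replicate reaching it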;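 also: 0% = neutral control wells and 100% = L-leucinethiol positive control wells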
Cneo AK release – Cryptococcus neoformans cell lysis inducers, primary screen, AK release luminescence, single concentration. 360,000 tested, 0.2% active. C. neoformans lysis, adenylate kinase release luminescence, 4 h; normalised: neutral wells 0, clomiphene wells 100. lysis activity, % at 15 µM;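 active = mean lysis activity across replicates of at least 80%, whatever share of replicates individually reach that level; inactive = mean lysis activity below 80%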
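Material – Cryptococcus neoformans yeast cells · Quantity – 5 × 10^6 yeast cells/mL · Buffer or medium – YPD medium · Compound – single dose · Timing – 4 h static compound exposure, 37 °C, read 1 h post-reagent · Signal – adenylate kinase release luminescence · Read-out basis – lysis from increased AK signal · Benchmarks – Clomiphene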
FGF22 binding – binders of human FGF22 protein, primary screen, FGF22 synaptogenesis inhibitor project, biophysical, thermal shift, single point | Fibroblast growth factor 22 (Homo sapiens), Q9HCT0 | recombinant FGF22 thermal shift, SYPRO orange fluorescence; percent of sucrose octasulfate shift, DMSO zero | activity (Tm shift, normalised), % at 9.99 µM | 340,000 tested, 1.5% active;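 active = mean Tm shift, scaled 0 neutral to 100 positive control, at about 1.3% or above, every replicate too, limit read from the data; inconclusive = no clear call, values can overlap the other calls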
Target sequence (Q9HCT0 whole entry, looked up): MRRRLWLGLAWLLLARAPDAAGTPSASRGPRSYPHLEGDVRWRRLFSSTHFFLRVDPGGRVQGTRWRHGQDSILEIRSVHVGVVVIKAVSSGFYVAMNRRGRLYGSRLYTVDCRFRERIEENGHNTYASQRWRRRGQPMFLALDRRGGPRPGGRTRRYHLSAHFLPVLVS
Env fusion inh – inhibitors of HIV-1 Env-driven cell-cell fusion, primary screen, HeLa-JRFL effector, CEM21 target cells, luciferase; inhibition, % at 12.3 µM; AID 651610, 2012; 360,000 tested, 1.1% active;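 active = mean replicate inhibition score of at least 50 and every replicate individually at or above 50; inconclusive = only one of the two criteria met; inactive = mean below 50 and not all replicates reaching 50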;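 also: 0% = plate neutral controls and 100% = maraviroc near 300 nM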
rRNA inh HTS – reduced GFP signal of wild-type E. coli, primary screen, bacterial rRNA inhibitor project, GFP/RFP fluorescence, OD600, single point. E. coli WT GFP vs humanized-ribosome RFP mutants, 24 h; active compounds read low; DMSO median 0, no signal -100. GFP signal change (wild-type ribosome), % (no concentration beside the values). 350,000 tested, 1.6% active;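 active = significant combined selectivity score with lowered wild-type GFP, culture density cut under 30%, mutant RFP and density less affected; inactive = any of these conditions unmet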
PGC1a acetyl inh – inhibitors of PGC1a acetylation signal, primary screen, cell-based, U2OS, AlphaScreen, inhibitor mode | AlphaScreen anti-acetyl-lysine; with virally co-expressed GCN5 acetyltransferase | inhibition, % at 15.6 µM | 350,000 tested, 0.17% active | AID 651687, 2012;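 active = every replicate shows inhibition of at least 40%; inconclusive = mean inhibition at least 40% but some replicate below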;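 also: 0% = neutral control wells and 100% = positive control wells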
The depositor's hits bear a star; ? = inconclusive; nt = not tested or not shown; [ ] = remark or other dose. Only some compounds are listed: those with a hit (about 3.5% of all), similar ones and a draw of the others.

SMILES	ERAP1 HTS inh	Cneo AK release	FGF22 binding	Env fusion inh	rRNA inh HTS	PGC1a acetyl inh
CC1CCN(Cc2c(C(=O)N/N=C/c3cc(Br)ccc3O)nnn2-c2nonc2N)CC1	-2	1	0	60*	5	11
Cc1cccc(NC(=S)NC2CC3C=CC2C3)c1 (stereo unspecified)	-1	19	0	-1	-21*	21
O=C(CC12CC3CC(CC(C3)C1)C2)N1CCCOC1	nt	0	nt	29	nt	nt
CC(=O)NCCSCCNC(C)=O	nt	1	nt	-60	nt	6
Cn1nc(C(C)(C)C)c([N+](=O)[O-])c1C(=O)Nc1ccccc1	nt	nt	nt	9	nt	nt
C[C@H]1CCCCO[C@H](CN(C)C(=O)Nc2ccc(C(F)(F)F)cc2)[C@@H](C)CN([C@@H](C)CO)C(=O)c2cc(NC(=O)Nc3ccc(F)cc3)ccc2O1	3	2	0	77*[16.7 µM]	3	18
CC(=O)Nc1ccc(/C=N/NC(=O)CNC(=O)c2ccccc2)cc1	2	nt	43*	13	7	-27
COc1ccc(S(=O)(=O)Nc2ccc3c(c2)CC(=O)N([C@H](C)CO)C[C@H](C)[C@H](CN(C)S(=O)(=O)c2ccc(Cl)cc2)O3)cc1	0	6	0	73*[16.7 µM]	3	11
C[C@H](CO)N1C[C@H](C)[C@H](CN(C)Cc2ccccc2)Oc2c(NC(=O)Nc3ccc4c(c3)OCO4)cccc2C1=O	3	-7	-1	65*[16.7 µM]	1	nt
C=CCOc1ccc(C[C@H](N)C(=O)NC[C@H]2O[C@@H](n3ccc(N)nc3=O)[C@H](O)[C@@H]2O)cc1	0	-1	43*	14	16	nt
CC1=NOC(=O)/C1=C/c1ccc(O)c(Br)c1	5	0	0	-3	8	-6
O=C(c1ccc(Cl)cc1)N1CCN(c2ccnc3cc(Cl)ccc23)CC1	-3	nt	0	?	-29*	-9
COCCNC(=O)C/C(C)=N/NC(=O)C(=O)NC1CCCCC1	-4	nt	0	-1	19	2
Oc1cccc(/C=N/N(Cc2ccccc2)c2ccccc2)c1	-2	nt	0	1	-42*	-3
CCOC(=O)N1CCN(C(=O)C2CCN(S(=O)(=O)c3cc(C)ccc3OC)CC2)CC1	1	0	0	-3	-5	6
COc1ccc(OC)c(C2(O)CSC(=Nc3cccnc3)N2Cc2ccco2)c1 (stereo unspecified)	5	-1	43	22	-53	nt
CC1CCc2sc(C(=O)NNC(=S)NCC3CCCO3)cc2C1 (stereo unspecified)	3	-2	0	-5	-5	nt
CCOc1ccc(/C=N/NC(=S)NC2CC3CCC2C3)cc1 (stereo unspecified)	-1	29	0	5	-17*	8
Cc1cccc(N2CCN(C(=O)N3CCCCC3)CC2)c1C	0	nt	0	-2	-36*	-8
O=C1OCCC1Sc1nc2cc(Cl)ccc2n1Cc1ccccc1 (stereo unspecified)	nt	nt	nt	nt	nt	-6
O=C(Nc1ccccc1)N1CCCCN2[C@H](C1)[C@H](c1ccc(C#CC3CC3)cc1)[C@@H]2CO	0	108*	1	nt	5	10
CCOc1ccccc1N1CC(C(=O)Nc2c(C)n(C)n(-c3ccccc3)c2=O)CC1=O (stereo unspecified)	-4	nt	43*	7	4	nt
CN(c1ccccc1)S(=O)(=O)c1ccc(Cl)c(C(=O)Nc2ccc(N3CCOCC3)cc2)c1	-4	-1	0	7	-10	nt
CC(C)Sc1nc2c(c(=O)n(C)c(=O)n2C)n1C	-1	1	0	nt	7	-5
Cc1ccc(S(=O)(=O)NCCNC(=O)c2cc(OCC(F)(F)F)ccc2OCC(F)(F)F)cc1	nt	-3	nt	96*	nt	-24
SMILES	ERAP1 HTS inh	Cneo AK release	FGF22 binding	Env fusion inh	rRNA inh HTS	PGC1a acetyl inh
COC(=O)C[C@H]1C=C[C@H](NC(=O)c2ccccn2)[C@@H](CO)O1	0	nt	42	72*	2	nt
Cc1ccc(/C=C2/SC(=S)N(CCCC(=O)Nc3ccc(O)cc3)C2=O)cc1	7	nt	1	55*	-2	-7
CC(=O)c1c(COC(=O)c2ccccc2Cl)nc2ccccc2[n+]1[O-]	3	-3	0	10	-35*	6
O=C(Cc1ccccn1)NCC[C@H]1CC[C@@H](NC(=O)Nc2ccc(C(F)(F)F)cc2)[C@@H](CO)O1	0	4	0	-17[16.7 µM]	-2	102*
Cn1c(CN2CCN(C(=O)c3ccccc3Cl)CC2)nc2cc([N+](=O)[O-])ccc21	-3	-2	44*	-8	13	-3
COc1cc(/C=C2/SC(=S)N(CC(=O)O)C2=O)ccc1OC(=O)c1ccco1	56*	-2	0	-1	3	nt
O=C(NCc1ccccn1)C1CCN(S(=O)(=O)c2ccccc2C(F)(F)F)CC1	0	0	0	-2	5	nt
C[C@H](CO)N1C[C@H](C)[C@@H](CN(C)C)OCCCC[C@H](C)Oc2ccc(NS(=O)(=O)c3cn(C)cn3)cc2C1=O	5	0	-1	-10[16.7 µM]	2	nt
COc1cc(/C=N/NC(=O)c2cccc(C(=O)N/N=C/c3ccc(O)c(OC)c3)n2)ccc1O	1	-5	0	3	7	8
Cc1noc(C)c1S(=O)(=O)Nc1ccc2c(c1)C(=O)N([C@H](C)CO)C[C@H](C)[C@H](CN(C)C(=O)Nc1cccc3ccccc13)OCCCC[C@@H](C)O2	-5	54	1	-5[16.7 µM]	-1	3
Cc1ccc([C@H]2N[C@]3(CCCN(Cc4ccco4)C3=O)[C@H]3C(=O)N(Cc4ccccc4)C(=O)[C@@H]23)cc1	0	0	0	-56	nt	7
O=C(O)c1cccc(N/N=C/C2=C(Cl)c3cc(Cl)ccc3SC2)c1	1	nt	43*	-118	-21	nt
COc1ccc2nc(N3C(=O)CNC3=S)sc2c1	0	-10	0	31	-5	10
CCCOc1ccc(CNC(=S)Nc2ccccc2)cc1Cl	1	2	40*	9	-56	-13
Cc1ccc(S(=O)(=O)Nc2ccc(O)c(S(=O)(=O)c3ccc(C)cc3)c2)cc1	5	0	0	13	-17	-13
C/C(=N/NC(=O)c1cccs1)c1c(C)[nH]n(-c2nc3ccccc3s2)c1=O	4	-6	0	-25	-46	nt
Cc1ccc([C@@H]2C[C@H]3[C@@H](CN2S(=O)(=O)c2ccc(Cl)cc2)C(=O)C[C@@H](c2cccc(Cl)c2)N3S(=O)(=O)c2ccc(C)cc2)cc1	5	7	0	-14	5	8
CCC(C)N(C(=O)COC(=O)c1nc2nc(C)cc(C)n2n1)C1CCS(=O)(=O)C1 (stereo unspecified)	88*	0	0	nt	12	nt
COc1cc(C(F)(F)F)c(C(=O)N(C)Cc2ccc(Cl)c(Cl)c2)cn1	4	0	0	16	-22*	-4

High-throughput results as filed in PubChem BioAssay.
